Paper PMC5497803 (Cancer Science, 2017)

How the values were obtained:
[1] = tested on: MV4;11 cells; test: Cell cycle analysis by flow cytometry; type: cell-based, human; settings: MV4;11, 24 h, 1 μM; control 63.3%
[2] = molecular target: p110γ (Mus musculus, UniProt Q9JHG7); test: PI3K isoform-specific cell-based assay, C5a-stimulated RAW264.7 cells; settings: C5a 50 ng/mL, 3 h drug; compared with Raji cells
[3] = tested on: peripheral blood mononuclear cells; test: Cytotoxicity against peripheral blood mononuclear cells; type: cell-based; settings: 10 μM; data not shown
[4] = molecular target: T1, p110β (Homo sapiens, UniProt P42338); test: PI3K isoform-specific cell-based assay, LPA-stimulated PC‐3 cells; settings: LPA 10 μM, 3 h drug; compared with Raji cells
T1 sequence (P42338 whole entry, species assumed, canonical isoform): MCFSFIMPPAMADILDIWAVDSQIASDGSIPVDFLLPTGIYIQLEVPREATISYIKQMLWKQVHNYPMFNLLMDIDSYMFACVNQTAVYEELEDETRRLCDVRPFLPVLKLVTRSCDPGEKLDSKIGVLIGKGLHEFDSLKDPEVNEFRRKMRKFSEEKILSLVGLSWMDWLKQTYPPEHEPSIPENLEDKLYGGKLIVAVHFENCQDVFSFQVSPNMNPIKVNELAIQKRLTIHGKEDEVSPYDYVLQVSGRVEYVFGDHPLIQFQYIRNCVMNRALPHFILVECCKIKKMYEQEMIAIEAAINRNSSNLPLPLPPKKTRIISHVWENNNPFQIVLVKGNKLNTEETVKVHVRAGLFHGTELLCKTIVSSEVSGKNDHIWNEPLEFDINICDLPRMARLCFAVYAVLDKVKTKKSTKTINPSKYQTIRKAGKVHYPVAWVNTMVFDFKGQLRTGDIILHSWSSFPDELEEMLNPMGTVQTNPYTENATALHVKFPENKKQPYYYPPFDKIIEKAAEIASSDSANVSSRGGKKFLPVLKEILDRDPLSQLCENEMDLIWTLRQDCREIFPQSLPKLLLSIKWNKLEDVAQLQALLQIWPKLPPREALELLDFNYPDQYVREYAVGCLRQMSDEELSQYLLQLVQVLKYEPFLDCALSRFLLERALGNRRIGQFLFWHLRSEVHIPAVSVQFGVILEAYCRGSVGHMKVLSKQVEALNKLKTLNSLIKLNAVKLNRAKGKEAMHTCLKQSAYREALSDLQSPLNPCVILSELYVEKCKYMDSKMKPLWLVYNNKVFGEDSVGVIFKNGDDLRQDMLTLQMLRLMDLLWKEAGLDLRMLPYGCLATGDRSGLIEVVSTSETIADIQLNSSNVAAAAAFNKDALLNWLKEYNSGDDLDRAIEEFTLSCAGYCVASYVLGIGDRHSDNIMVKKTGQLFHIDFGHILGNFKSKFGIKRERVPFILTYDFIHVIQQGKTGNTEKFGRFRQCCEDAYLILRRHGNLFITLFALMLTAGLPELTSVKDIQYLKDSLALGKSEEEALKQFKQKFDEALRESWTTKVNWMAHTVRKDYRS
T1 sequence (P27986 whole entry partner, species assumed, canonical isoform): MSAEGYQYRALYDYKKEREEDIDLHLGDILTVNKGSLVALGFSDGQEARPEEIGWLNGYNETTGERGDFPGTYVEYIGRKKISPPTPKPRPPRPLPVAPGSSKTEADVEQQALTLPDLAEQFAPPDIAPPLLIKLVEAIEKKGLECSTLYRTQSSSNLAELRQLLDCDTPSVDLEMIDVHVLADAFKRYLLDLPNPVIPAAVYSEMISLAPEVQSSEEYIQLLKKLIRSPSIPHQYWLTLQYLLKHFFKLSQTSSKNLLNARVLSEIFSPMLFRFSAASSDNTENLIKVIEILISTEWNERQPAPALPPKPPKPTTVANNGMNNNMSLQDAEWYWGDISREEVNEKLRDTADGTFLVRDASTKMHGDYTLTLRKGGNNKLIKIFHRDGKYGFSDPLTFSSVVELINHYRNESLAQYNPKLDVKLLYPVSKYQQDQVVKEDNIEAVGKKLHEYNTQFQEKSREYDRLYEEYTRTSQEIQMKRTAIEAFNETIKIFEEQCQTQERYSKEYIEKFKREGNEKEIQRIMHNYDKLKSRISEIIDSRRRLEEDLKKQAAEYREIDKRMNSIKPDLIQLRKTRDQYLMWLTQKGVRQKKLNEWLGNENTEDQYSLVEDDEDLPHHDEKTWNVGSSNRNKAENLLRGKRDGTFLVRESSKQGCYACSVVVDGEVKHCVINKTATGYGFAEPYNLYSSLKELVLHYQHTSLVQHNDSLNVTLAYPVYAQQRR
Procedure, shortened: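 PC-3 cells stimulated with LPA (10 μM) for 10 min, then exposed to test compound for a further 3 h. Cell lysates western blotted for AKT phosphorylation.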

[5] = Pharmacokinetic study in MV4; type: in vivo; settings: single oral dose 60 mg/kg, MV4;11 tumor‐bearing mice
Procedure, shortened: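 MV4;11 tumour-bearing nude mice given a single oral 60 mg/kg dose or vehicle. Plasma and tumours collected at times from 0.5 to 24 h. Drug levels in plasma and tissue measured by HPLC/tandem MS; tumour extracts western blotted for phospho-AKT and phospho-ERK.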

[6] = tested on: MV4;11 cells; test: Apoptosis, Annexin V staining and cleaved caspases/PARP; type: cell-based, human; settings: MV4;11 (and RS4;11), 48 h
Procedure, shortened: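 MV4;11 and RS4;11 cells exposed to test compound at several concentrations for 48 h. Whole-cell lysates were resolved by SDS-PAGE, blotted onto PVDF and probed for PARP and caspase-3, -8 and -9 cleavage, with ECL detection.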

[7] = molecular target: T2, p110α (Homo sapiens, UniProt P42336); test: biochemical
T2 sequence (P42336 whole entry, species assumed): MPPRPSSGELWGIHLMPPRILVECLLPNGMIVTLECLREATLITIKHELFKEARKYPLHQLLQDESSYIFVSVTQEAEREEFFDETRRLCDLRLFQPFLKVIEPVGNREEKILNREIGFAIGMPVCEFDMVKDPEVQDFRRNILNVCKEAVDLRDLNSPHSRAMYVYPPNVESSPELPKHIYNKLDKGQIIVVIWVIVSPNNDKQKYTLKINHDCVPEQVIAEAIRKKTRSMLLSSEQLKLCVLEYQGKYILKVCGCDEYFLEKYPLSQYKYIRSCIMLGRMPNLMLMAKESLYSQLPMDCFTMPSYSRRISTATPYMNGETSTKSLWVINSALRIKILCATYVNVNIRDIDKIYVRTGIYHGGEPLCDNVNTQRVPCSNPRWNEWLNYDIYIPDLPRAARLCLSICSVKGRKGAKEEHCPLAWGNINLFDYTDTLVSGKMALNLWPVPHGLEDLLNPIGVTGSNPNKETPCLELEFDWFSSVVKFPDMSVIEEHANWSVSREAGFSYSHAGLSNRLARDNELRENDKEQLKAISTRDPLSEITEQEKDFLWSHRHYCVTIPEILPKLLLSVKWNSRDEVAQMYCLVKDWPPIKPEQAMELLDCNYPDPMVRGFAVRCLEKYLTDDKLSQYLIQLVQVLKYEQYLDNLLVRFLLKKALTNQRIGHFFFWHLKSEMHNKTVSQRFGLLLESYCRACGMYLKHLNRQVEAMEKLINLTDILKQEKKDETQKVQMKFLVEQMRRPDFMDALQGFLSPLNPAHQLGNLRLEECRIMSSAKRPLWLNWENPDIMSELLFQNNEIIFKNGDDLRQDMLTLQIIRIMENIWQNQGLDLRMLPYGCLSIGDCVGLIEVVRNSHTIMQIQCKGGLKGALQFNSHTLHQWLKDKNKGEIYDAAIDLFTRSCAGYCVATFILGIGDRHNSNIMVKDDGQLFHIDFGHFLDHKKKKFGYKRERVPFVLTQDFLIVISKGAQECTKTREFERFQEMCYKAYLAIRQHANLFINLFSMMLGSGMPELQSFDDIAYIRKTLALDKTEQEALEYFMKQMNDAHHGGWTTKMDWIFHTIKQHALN
T2 sequence (P27986 whole entry partner, species assumed): as the sequence (P27986 whole entry partner, species assumed, canonical isoform) above

[8] = tested on: phosphorylation of AKT and ERK in AML cells; test: Constitutive PI3K/AKT and ERK signaling in AML cells; type: cell-based, human; settings: Kasumi‐1 and EOL‐1 cells, 1 μM, 3 h
Procedure, shortened: (§1)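 Cells in RPMI-1640/10% FBS treated with 1 μM test compound for 3 h, with no added stimulus. Whole-cell lysates separated by SDS-PAGE and transferred to PVDF. Probed for phospho-AKT (S473, T308), phospho-ERK1/2, phospho-S6 and phospho-P70S6K; ECL detection.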

[9] = tested on: p110δ‐negative MM.1R cell line; test: Cell proliferation MTT assay; type: cell-based; settings: 72 h
Procedure, shortened: (§2)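 Cells kept in RPMI-1640 with 10% FBS at 37°C, 5% CO2. In 96-well plates, cells exposed in triplicate to a range of test compound concentrations for 72 h at 37°C. Viability read by MTT conversion to coloured product. IC50 by curve fitting; mean ± SEM of three independent experiments.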

[10] = tested on: panel of other protein kinases; test: SelectScreen kinase profiling, whole panel; type: biochemical; settings: 1000 nM
[11] = tested on: RS4;11 xenografts; test: RS4; type: in vivo, nude mice
Procedure, shortened: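 Female Balb/cA nude mice, 5–6 weeks old, inoculated subcutaneously with 5–9 × 10^6 MV4;11 or RS4;11 cells and randomised at 100–300 mm3. Dosed orally with 30 or 60 mg/kg daily for 21 days, or vehicle (vehicle n = 12, treated n = 6). Tumour volume taken as (length × width²)/2; body weight and toxicity signs recorded. Tumours collected 3 h after last dose for western blot.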

[12] = molecular target: T1, p110β; test: biochemical
[13] = molecular target: T3, p110δ (Homo sapiens, UniProt O00329); test: PI3K ELISA kinase assay, recombinant class I PI3K; type: biochemical
T3 sequence (O00329 whole entry, species assumed): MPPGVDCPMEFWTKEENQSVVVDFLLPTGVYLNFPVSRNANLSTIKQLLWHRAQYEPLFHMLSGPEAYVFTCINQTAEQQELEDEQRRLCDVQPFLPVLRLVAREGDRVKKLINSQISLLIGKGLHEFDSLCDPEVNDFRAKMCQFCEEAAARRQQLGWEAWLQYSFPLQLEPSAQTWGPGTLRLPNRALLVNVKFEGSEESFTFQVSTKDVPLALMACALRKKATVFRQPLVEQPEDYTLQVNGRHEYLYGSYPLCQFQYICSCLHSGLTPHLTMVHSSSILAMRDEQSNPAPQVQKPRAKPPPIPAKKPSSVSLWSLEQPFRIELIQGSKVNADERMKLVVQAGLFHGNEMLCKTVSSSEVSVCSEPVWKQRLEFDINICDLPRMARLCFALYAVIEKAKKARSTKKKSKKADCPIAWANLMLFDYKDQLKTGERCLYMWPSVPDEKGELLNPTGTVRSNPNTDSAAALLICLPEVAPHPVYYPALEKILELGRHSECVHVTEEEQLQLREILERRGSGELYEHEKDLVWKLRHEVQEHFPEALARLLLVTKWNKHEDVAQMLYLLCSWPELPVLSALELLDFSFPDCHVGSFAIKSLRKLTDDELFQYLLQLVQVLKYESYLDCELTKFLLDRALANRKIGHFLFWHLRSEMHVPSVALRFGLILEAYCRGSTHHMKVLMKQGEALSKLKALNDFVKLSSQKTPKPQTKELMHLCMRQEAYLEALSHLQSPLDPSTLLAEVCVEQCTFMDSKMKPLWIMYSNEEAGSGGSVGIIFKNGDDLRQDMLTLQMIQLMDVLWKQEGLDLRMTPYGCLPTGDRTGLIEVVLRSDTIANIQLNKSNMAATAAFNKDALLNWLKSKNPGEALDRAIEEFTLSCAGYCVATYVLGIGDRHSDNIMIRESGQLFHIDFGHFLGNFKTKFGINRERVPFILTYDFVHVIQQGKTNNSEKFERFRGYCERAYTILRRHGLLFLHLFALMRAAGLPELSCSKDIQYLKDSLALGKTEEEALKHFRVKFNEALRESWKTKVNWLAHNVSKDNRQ
T3 sequence (P27986 whole entry partner, species assumed): as the sequence (P27986 whole entry partner, species assumed, canonical isoform) above

[14] = previous study ref 38; cited from earlier work
[15] = tested on: MV4;11 xenografts; test: MV4; type: in vivo, nude mice
[16] = tested on: phosphorylation of AKT or ERK in MM.1R cells; test: Constitutive PI3K/AKT and ERK signaling in MM.1R cells; type: cell-based; settings: low expression of p110δ; 1 μM, 3 h
Procedure, shortened: as §1

[17] = molecular target: T2, p110α; test: PI3K isoform-specific cell-based assay, SK‐BR‐3 cells; settings: 3 h
Procedure, shortened: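 SK-BR-3 cells exposed to test compound for 3 h. Cell lysates western blotted with phospho-specific antibodies for AKT phosphorylation.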

[18] = molecular target: T3, p110δ; test: PI3K isoform-specific cell-based assay, anti‐IgM–stimulated Raji cells; settings: anti‐IgM 1 μg/mL 10 min, then 3 h drug
[19] = tested on: MV4;11 cells; test: Cell proliferation MTT assay; type: cell-based; settings: Homo sapiens, MV4-11, 72 h, read-out: IC50 value, MV4;11
Procedure, shortened: as §2

Chain of p110γ (Q9JHG7 whole entry, canonical isoform): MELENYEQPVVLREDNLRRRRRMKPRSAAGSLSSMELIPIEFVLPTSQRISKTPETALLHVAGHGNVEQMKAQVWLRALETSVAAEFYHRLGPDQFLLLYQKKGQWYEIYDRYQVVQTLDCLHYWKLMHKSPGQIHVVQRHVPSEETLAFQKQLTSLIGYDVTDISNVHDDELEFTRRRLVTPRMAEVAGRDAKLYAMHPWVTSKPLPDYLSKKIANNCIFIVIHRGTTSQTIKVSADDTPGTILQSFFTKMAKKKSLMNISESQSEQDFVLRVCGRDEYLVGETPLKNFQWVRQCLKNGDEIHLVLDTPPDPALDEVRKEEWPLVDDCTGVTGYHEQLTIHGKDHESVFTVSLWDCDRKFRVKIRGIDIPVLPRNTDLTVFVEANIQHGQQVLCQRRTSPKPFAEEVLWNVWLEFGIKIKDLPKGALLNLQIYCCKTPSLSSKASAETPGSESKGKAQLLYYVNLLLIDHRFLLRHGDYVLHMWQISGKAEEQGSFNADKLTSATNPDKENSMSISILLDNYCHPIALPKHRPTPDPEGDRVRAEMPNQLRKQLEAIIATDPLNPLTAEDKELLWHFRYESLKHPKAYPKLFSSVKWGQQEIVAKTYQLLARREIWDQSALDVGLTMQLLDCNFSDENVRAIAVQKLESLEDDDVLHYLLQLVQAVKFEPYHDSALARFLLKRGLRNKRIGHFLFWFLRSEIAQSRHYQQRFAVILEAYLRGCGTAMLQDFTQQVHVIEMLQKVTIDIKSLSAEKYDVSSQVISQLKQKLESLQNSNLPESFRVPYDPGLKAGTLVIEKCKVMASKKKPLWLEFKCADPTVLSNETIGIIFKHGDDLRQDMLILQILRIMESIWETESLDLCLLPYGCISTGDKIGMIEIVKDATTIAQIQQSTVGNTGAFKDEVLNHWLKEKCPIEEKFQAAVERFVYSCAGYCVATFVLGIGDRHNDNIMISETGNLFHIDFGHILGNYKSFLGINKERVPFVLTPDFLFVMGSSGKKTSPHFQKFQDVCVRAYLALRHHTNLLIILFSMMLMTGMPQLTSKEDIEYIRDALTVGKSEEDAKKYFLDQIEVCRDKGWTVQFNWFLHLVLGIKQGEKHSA

With c1cnc2ccc(Nc3nc(NC4CC4)c4nc[nH]c4n3)cc2c1 [Puquitinib] the G1 phase cells [1] was 83.0%, the “C5a‐stimulated phosphorylation of AKT in RAW 264.7 cells” value [2] was “much weaker” and the “Cytotoxicity against peripheral blood mononuclear cells” value [3] was “no cytotoxicity”. For the same compound, the “LPA‐stimulated phosphorylation of AKT in PC‐3 cells” value [4] was “much weaker”, the “Appearance in plasma and tumor tissue” value [5] was “appeared rapidly” and the Apoptosis induction [6] was “increased in a dose‐dependent manner”. For the same compound, the IC50 [7] was 993 ± 320 nM, the “Phosphorylation of AKT and ERK in p110δ‐positive AML cells” value [8] was “significantly inhibited” and the “Cytotoxicity in p110δ‐negative MM.1R cell line” value [9] was “minimal cytotoxicity”. For the same compound, the “Inhibitory activity against a panel of other protein kinases” value [10] was “little or no inhibitory activity”, the Tumor growth inhibition ([11]; 30 mg/kg oral daily for 21 days) was 50% and the Tumor growth inhibition ([11]; 60 mg/kg oral daily for 21 days) was 69%. For the same compound, the IC50 [12] was 959 ± 367 nM, the IC50 [13] was 3.3 ± 0.6 nM and the Hyperglycemia [14] was “no puquitinib‐related hyperglycemia”. For the same compound, the “Levels of pAKT and pERK in tumor tissues” value ([15]; MV4;11 and RS4;11 tumor models, 3 h after last dose) was “significantly decreased”, the “Tolerability (body weight loss, signs of toxicity)” value ([15]; MV4;11 and RS4;11 xenograft studies, all groups) was “well tolerated” and the “Phosphorylation of AKT and ERK in tumor tissue after a single dose” value ([15]; MV4;11 xenograft, single oral 60 mg/kg, 0.5 to 24 h) was “inhibited in a time‐dependent manner”. For the same compound, the Tumor growth inhibition ([15]; MV4;11 xenografts, 30 mg/kg oral daily for 21 days, final treatment day) was 72%, the Complete tumor regression ([15]; MV4;11 xenografts, 60 mg/kg oral daily) was “three of six” and the Tumor growth inhibition ([15]; MV4;11 xenografts, 60 mg/kg oral daily for 21 days, final treatment day) was 103%. For the same compound, the “Antitumor efficacy of combination versus single agents” value ([15]; MV4;11 xenografts, 30 mg/kg puquitinib combined with 2 mg/kg daunorubicin, P < 0.01) was “significantly superior”, the Tolerability of combination ([15]; MV4;11 xenografts, puquitinib with daunorubicin or cytarabine) was “generally well tolerated” and the “Phosphorylation of AKT or ERK in MM.1R cells” value [16] was “did not affect”. For the same compound, the “p110α/AKT phosphorylation in SK‐BR‐3 cells” value [17] was “No obvious inhibitory activity”, the “Phosphorylation of AKT, S6 and ERK in anti‐IgM–stimulated Raji cells” value [18] was “concentration‐dependent decrease” and the IC50 [19] was 100 nM.
With CC[C@H](Nc1ncnc2[nH]cnc12)c1nc2cccc(F)c2c(=O)n1-c1ccccc1 [CAL‐101, Idelalisib, reference compound] the G1 phase cells [1] was 70.7%, the Apoptosis induction [6] was “weaker induction of apoptosis” and the “Phosphorylation of AKT and ERK in p110δ‐positive AML cells” value [8] was “preferentially inhibited phosphorylation of AKT relative to ERK”. The Tumor growth inhibition ([15]; MV4;11 xenografts, 90 mg/kg oral daily) was 50%, the Tumor growth inhibition ([15]; MV4;11 xenografts, 180 mg/kg oral daily) was 61% and the “Phosphorylation of AKT, S6 and ERK in anti‐IgM–stimulated Raji cells” value [18] was “concentration‐dependent decrease”. For the same compound, the IC50 [19] was 2400 nM.
